# From ChEMBL document CHEMBL1127290, “1-(2,5-Dimethoxy-4-(trifluoromethyl)phenyl)-2-aminopropane: a potent serotonin 5-HT2A/2C agonist” (J Med Chem, 1994)
# What was measured:
# [1] = target: T1, 5-hydroxytryptamine receptor 2C (Mus musculus) (UniProt P34968); assay: Percent of maximum stimulation of phosphatidylinositol turnover at cloned 5-hydroxytryptamine 2C receptor in A9 cells; assay type: functional, cell-based
# T1 sequence (whole entry): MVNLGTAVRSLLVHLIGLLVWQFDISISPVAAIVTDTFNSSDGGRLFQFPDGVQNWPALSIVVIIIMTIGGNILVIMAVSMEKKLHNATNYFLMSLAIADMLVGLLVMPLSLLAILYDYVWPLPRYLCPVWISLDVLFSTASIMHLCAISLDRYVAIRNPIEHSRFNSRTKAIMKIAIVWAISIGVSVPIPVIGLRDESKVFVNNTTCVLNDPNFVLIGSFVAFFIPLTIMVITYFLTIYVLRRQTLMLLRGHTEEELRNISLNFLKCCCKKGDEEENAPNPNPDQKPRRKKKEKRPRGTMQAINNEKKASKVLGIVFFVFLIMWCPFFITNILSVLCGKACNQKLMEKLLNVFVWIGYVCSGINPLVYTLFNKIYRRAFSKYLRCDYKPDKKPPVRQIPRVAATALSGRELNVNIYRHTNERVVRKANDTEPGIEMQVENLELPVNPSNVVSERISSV
# Outline: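 A9 cells expressing cloned 5-HT2C receptor, labelled 18 h with 1 μCi/mL [3H]inositol in inositol-free DMEM with dialysed serum. Compounds given 60 min with 10 mM LiCl in Krebs bicarbonate buffer, then [3H]inositol monophosphate accumulation measured. Expressed as % of the 5-HT (10^-5 M) maximum minus control. Vmax by nonlinear regression. Triplicates in three experiments, mean ± SE.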
# [2] = target: 5-hydroxytryptamine receptor 2A (Mus musculus) (UniProt P35363); assay: Percent of maximum stimulation of phosphatidylinositol turnover at cloned 5-hydroxytryptamine 2A receptor in 3T3 cells; assay type: functional, cell-based; settings: NIH3T3
# Sequence of 5-hydroxytryptamine receptor 2A (Mus musculus) (P35363 whole entry): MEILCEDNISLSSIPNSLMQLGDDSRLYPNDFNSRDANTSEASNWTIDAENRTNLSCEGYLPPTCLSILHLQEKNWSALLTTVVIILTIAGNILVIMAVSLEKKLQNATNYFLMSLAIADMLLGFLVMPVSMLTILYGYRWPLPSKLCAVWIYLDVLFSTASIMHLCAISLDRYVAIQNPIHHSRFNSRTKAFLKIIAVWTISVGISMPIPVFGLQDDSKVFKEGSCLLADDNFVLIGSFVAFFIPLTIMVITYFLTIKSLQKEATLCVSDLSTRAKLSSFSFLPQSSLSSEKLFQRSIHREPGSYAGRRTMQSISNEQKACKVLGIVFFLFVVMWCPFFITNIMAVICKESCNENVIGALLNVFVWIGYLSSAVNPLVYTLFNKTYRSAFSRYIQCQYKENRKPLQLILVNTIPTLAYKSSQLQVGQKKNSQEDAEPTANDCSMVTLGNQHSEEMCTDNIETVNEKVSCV
Compound,K aff [1] [nM],K aff [2] [nM]
COc1cc(C(F)(F)F)c(OC)cc1CC(C)N (stereo unspecified),43,86
COc1cc(CC(C)N)c(OC)cc1I (stereo unspecified),43,119
COc1cc(C(F)(F)F)c(OC)cc1CCN,32,165
